What was measured:
[1] = target: T1, Cytochrome P450 3A4 (Homo sapiens, UniProt P08684); experiment: Rate of Oxidation in human liver microsomes is measured as mean (nmol product) formed / min per nmol cytochrome P-450
[2] = target: T1, Cytochrome P450 3A4; experiment: Percent inhibition of human liver microsome cytochrome P-450 mediated nifedipine oxidase activity in the presence of NADPH; settings: microsomes
How it was run: (§1)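 Human liver microsomes (sample HL 95) preincubated with test compound (50 μM) plus NADPH-generating system for 20 min at 37 °C. […] Activity measured afterwards; values corrected for inhibition by methanol solvent alone.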

[3] = Percent inhibition of human liver microsome cytochrome P-450 mediated hexobarbital 3'-hydroxylase activity in the presence of NADPH; settings: microsomes; how it was run: as §1
[4] = Percent inhibition of human liver microsome cytochrome P-450 mediated phenacetin O-deethylase activity in the presence of NADPH; settings: microsomes; how it was run: as §1
[5] = target: T1, Cytochrome P450 3A4; experiment: Percent inhibition of human liver microsome cytochrome P-450 mediated nifedipine oxidase activity without NADPH; settings: microsomes
How it was run: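 Microsomes (HL 95, 500 pmol P-450 in 0.5 mL 50 mM potassium phosphate, pH 7.85) preincubated 20 min at 37 °C with compound (50 μM) without NADPH-generating system. […] Values corrected for methanol solvent.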

[6] = target: T1, Cytochrome P450 3A4; experiment: Rate of Oxidation in human liver microsomes as mean (nmol product) formed/min/nmol cytochrome P-450; e denotes Product not separated with HPCL system; type: ADME, Microsome
How it was run: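 NADPH-fortified human liver microsomes (HL 94, HL 95, HL 96; usually 50 pmol P-450), substrate 0.2 mM, 100 mM potassium phosphate pH 7.85, 37 °C, 10 min, amber vials. Stopped with Na2CO3/NaCl pH 10.5 and extracted into CH2Cl2. Pyridine product quantified by isocratic reversed-phase HPLC (UV 254 and/or 280 nm) against external standards by peak height. Value is the mean with range over the three samples.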

[7] = Percent inhibition of human liver microsome cytochrome P-450 mediated phenacetin O-deethylase activity without NADPH; Phenacetin O-deethylase activity inhibited by 40%; settings: microsomes

T1 sequence (P08684 whole entry): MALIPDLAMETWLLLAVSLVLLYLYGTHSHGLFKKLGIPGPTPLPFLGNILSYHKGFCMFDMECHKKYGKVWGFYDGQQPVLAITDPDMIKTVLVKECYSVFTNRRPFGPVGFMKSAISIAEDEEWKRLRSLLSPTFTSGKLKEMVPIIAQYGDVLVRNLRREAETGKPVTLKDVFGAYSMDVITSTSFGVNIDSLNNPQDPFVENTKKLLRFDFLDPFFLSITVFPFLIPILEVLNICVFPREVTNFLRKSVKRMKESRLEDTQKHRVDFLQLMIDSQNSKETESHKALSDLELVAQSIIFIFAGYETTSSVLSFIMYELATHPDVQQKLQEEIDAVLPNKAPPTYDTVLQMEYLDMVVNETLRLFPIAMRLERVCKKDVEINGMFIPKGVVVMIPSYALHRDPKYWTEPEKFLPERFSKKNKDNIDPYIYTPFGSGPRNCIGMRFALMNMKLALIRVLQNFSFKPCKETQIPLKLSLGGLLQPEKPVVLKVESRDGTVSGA

SMILES: COC(=O)C1=C(C)N=C(C)/C(=C(/O)OC)C1c1ccc(Cl)c([N+](=O)[O-])c1 (stereo unspecified)
- Rate of oxidation [1]: 0.61

SMILES: COC(=O)C1=C(C)N=C(C)/C(=C(/O)OC)C1c1c(F)c(F)cc(F)c1F (stereo unspecified)
- Rate of oxidation [1]: 0.98

SMILES: COC(=O)C1=C(C)N=C(C)/C(=C(/O)OC)C1Cc1ccccc1 (stereo unspecified)
- Inhibition [2]: 86%
- Inhibition [3]: 80%
- Inhibition [4]: 50%
- Rate of oxidation [1]: 0.25
- Inhibition [5]: 25%

SMILES: COC(=O)C1=C(C)N=C(C)/C(=C(/O)OC)C1C(C)C (stereo unspecified)
- Inhibition [2]: 89%
- Inhibition [3]: 73%
- Inhibition [4]: 55%
- Rate of oxidation [6]: Not separated
- Inhibition [5]: 32%

SMILES: COC(=O)C1=C(C)N=C(C)/C(=C(\O)OC)C1c1cccc(C#N)c1 (stereo unspecified)
- Rate of oxidation [1]: 0.41

SMILES: CCOC(=O)C1=C(C)N=C(C)/C(=C(/O)OCC)C1CC (stereo unspecified)
- Inhibition [2]: 89%
- Inhibition [3]: 82%
- Rate of oxidation [1]: 0.12
- Inhibition [7]: 40%
- Inhibition [5]: 45%

SMILES: CCOC(=O)C1=C(C)NC(C)=C(C(=O)OCC)C1c1ccccc1
- Rate of oxidation [1]: 0.51

SMILES: COC(=O)C1=C(C)N=C(C)/C(=C(/O)OC)C1c1c(F)cccc1Cl (stereo unspecified)
- Rate of oxidation [1]: 0.76

SMILES: COC(=O)C1=C(C)N=C(C)/C(=C(/O)OC)C1C1CC=CCC1 (stereo unspecified)
- Inhibition [2]: 86%
- Inhibition [3]: 82%
- Inhibition [4]: 59%
- Rate of oxidation [1]: 0.12
- Inhibition [5]: 27%

SMILES: COC(=O)C1=C(C)N=C(C)/C(=C(/O)OC)C1c1cccc(Cl)c1 (stereo unspecified)
- Rate of oxidation [1]: 0.5

SMILES: COC(=O)C1=C(C)N=C(C)/C(=C(\O)OC)C1c1ccc(C)cc1 (stereo unspecified)
- Rate of oxidation [1]: 0.51

SMILES: CCOC(=O)C1=C(C)NC(C)=C(C(=O)OC)C1c1cccc([N+](=O)[O-])c1 (stereo unspecified) [NITRENDIPINE]
- Rate of oxidation [1]: 0.52

SMILES: CCCCCO/C(O)=C1\C(C)=NC(C)=C(C(=O)OCCOCCC)C1c1cccc([N+](=O)[O-])c1 (stereo unspecified)
- Rate of oxidation [1]: 0.67

SMILES: COC(=O)C1=C(C)NC(C)=C(C(=O)OC)C1c1ccccc1
- Rate of oxidation [1]: 0.53

SMILES: COC(=O)C1=C(C)N=C(C)/C(=C(/O)OC)C1c1ccc(C(F)(F)F)cc1 (stereo unspecified)
- Rate of oxidation [1]: 0.45

Reference: ChEMBL document CHEMBL1123360, “Oxidation of 4-aryl- and 4-alkyl-substituted 2,6-dimethyl-3,5-bis(alkoxycarbonyl)-1,4-dihydropyridines by human liver microsomes and immunochemical evidence for the involvement of a form of cytochrome P-450” (J Med Chem, 1986)
